Gli-Sufu block: antagonists of Gli-Sufu signaling. Sufu-KO-LIGHT fibroblasts, Gli luciferase reporter luminescence. inhibition, % at 5 µM. 340,000 tested, 0.74% active. AID 588413;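 active = inhibition above about 55%, limit read from the data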
NR2E3 ag-1: activates human NR2E3 receptor; Q9Y5X4; CHO-S Gal4-NCOR/VP16-NR2E3 two-hybrid, luciferase; inhibition of corepressor binding, % at 3.98 µM; 360,000 tested, 0.35% active;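 active = inhibition above the mean of all tested compounds plus 3 SD, cut at about 70% in these data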;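 also: higher means lower luciferase signal from less NR2E3 corepressor binding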
GalR3 antag: human GalR3 antagonism; O60755; HEK293 GalR3-CNG cAMP membrane potential fluorescence; galR3 body fused to GalR1 C-terminus; inhibition, % at 3 µM; 360,000 tested, 0.44% active; AID 651719;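 active = inhibition above the screen-wide average plus 3 SD, cut at about 13% in these data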;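 also: forskolin and galanin both at EC90 stimulate the cells; cAMP rise reported by CNG channel membrane potential dye signal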
Target sequence (O60755 1-299 limits assumed): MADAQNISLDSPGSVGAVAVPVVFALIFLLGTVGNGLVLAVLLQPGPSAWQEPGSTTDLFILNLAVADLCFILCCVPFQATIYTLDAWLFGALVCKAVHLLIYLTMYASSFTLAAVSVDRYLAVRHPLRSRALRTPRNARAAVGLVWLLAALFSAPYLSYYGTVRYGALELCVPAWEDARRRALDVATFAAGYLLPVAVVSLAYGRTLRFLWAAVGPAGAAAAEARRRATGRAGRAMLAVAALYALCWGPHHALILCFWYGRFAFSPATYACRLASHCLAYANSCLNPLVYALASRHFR
NR2E3 ag-2: activates human photoreceptor nuclear receptor NR2E3; GST-NR2E3/biotin-RetCOR TR-FRET, 1536-well; inhibition of corepressor binding, % at 4.78 µM; Q9Y5X4; 320,000 tested, 0.12% active;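 active = percent inhibition above the cutoff of mean plus 3 SD of all tested compounds, set per screening campaign, cut at about 20% in these data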
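Assay system: NR2E3–RetCOR corepressor complex. Quantity: 1.35 nM GST-NR2E3. Buffer or medium: pH 7.5 Tris-based buffer. Reagent: biotinylated RetCOR corepressor at 7 nM final. Schedule: 5 h at 4 °C. Detection: TR-FRET, emission read at 617 and 671 nm. Replicates: one well per compound, singlicate testing.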
Jurkat NFkB inh: inhibitors of the PMA/ionomycin-induced NF-kB reporter in Jurkat cells. 330,000 tested, 0.53% active. PMA/ionomycin-induced NF-kB luciferase reporter, luminescence. inhibition, % at 4 µM; in the data active = inhibition above about 50%
697 NFkB inh: inhibitors of the PMA/ionomycin-induced NF-kB reporter in 697 B cells | 330,000 tested, 0.33% active | 697 B-cell NF-kB luciferase reporter, 16 h | inhibition, % at 4 µM; in the data active = inhibition above about 35%
GalR3 antag conf: confirmation of human galanin receptor 3 antagonists. shares compounds with GalR3 antag. HEK293 GalR3 CNG cAMP biosensor, membrane potential fluorescence; galR3 fused to GalR1 carboxy tail; challenged with forskolin and galanin at EC90. inhibition, % at 3 µM. 1,600 tested, 59% active. AID 652245;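 active = inhibition above the primary screen's cutoff, the mean inhibition of all screened compounds plus 3 SD, cut at about 13% in these data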
HEK-CNG parental: acts as nonspecific agonist in parental HEK-CNG cells; activation, % at 3 µM; 1,600 tested, 10% active; shares compounds with GalR3 antag; AID 652268; HEK293-CNG parental cells, cAMP membrane potential fluorescence; normalised: DMSO wells 0%, forskolin wells 100%; in the data active = activation above about 1.3%
Hits are given with their value; – = inactive; · = not tested or not shown. Shown are actives, neighbours in structure and some others; about 1.8% of the full set was active somewhere.

SMILES	Gli-Sufu block	NR2E3 ag-1	GalR3 antag	NR2E3 ag-2	Jurkat NFkB inh	697 NFkB inh	GalR3 antag conf	HEK-CNG parental
COc1ccc2nc(-c3ccc(CN4CCC(n5c(=O)[nH]c6cc(Cl)ccc65)CC4)cc3)c(-c3ccccc3)nc2c1	·	·	–	·	·	·	·	·
CCN(CC)C(=O)c1ccc(NC(=O)c2cc(S(=O)(=O)N3CCCCCC3)ccc2OC)cc1	–	–	–	–	–	–	·	·
CC1OC(OC2C=C3CCC4C(CCC5(C)C(c6ccc(=O)oc6)CCC45O)C3(C)CC2)C(O)C(OC2OC(CO)C(O)C(O)C2O)C1O (configuration not stated)	–	–	13.9	·	·	·	38.9	4.1
CCCCNS(=O)(=O)c1ccc(OCC(=O)N2CCN(Cc3ccc4c(c3)OCO4)CC2)cc1	–	–	14.0	–	–	–	17.0	–
CC(C)(C)NCC(O)c1cc(Cl)c(N)c(Cl)c1 (configuration not stated)	–	–	23.8	–	–	–	30.6	5.3
CCC(=NCCC(c1ccccc1)c1ccccc1)c1c(O)[nH]c(=O)[nH]c1=O	–	–	26.2	–	–	–	37.7	–
Cc1nc2ccccc2c(=O)n1-c1cc([N+](=O)[O-])cc([N+](=O)[O-])c1	–	–	–	–	–	–	·	·

Compound activity: PubChem BioAssay, several laboratories
